Results as given in ChEMBL document CHEMBL4354843, “Structure-Based Design of a Potent and Selective Covalent Inhibitor for SRC Kinase That Targets a P-Loop Cysteine” (J Med Chem, 2020).

Legend:
[1] = biological target: Dual specificity mitogen-activated protein kinase kinase 3 (Homo sapiens) (UniProt P46734); assay: Binding affinity to wild-type human full length MEK3 (M1 to S318 residues) expressed in mammalian expression system assessed as residual binding level at 1 uM by Kinomescan method relative to control
Method in brief: (§1)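 KinomeScan, an active site-directed competition binding panel of 468 kinases. The test compound was at 1 μM. The readout is remaining kinase binding as a percentage of the DMSO control. Scores above 35% were treated as weak binding and not listed.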

[2] = biological target: STE20/SPS1-related proline-alanine-rich protein kinase (Homo sapiens) (UniProt Q9UEW8); assay: Binding affinity to wild-type human partial length STK39 (P43 to I357 residues) expressed in mammalian expression system assessed as residual binding level at 1 uM by Kinomescan method relative to control
[3] = biological target: Serine/threonine-protein kinase NLK (Homo sapiens) (UniProt Q9UBE8); assay: Binding affinity to wild-type human full length NLK (M13 to E527 residues) expressed in bacterial expression system assessed as residual binding level at 1 uM by Kinomescan method relative to control; method in brief: as §1
[4] = biological target: Serine/threonine-protein kinase ULK2 (Homo sapiens) (UniProt Q8IYT8); assay: Binding affinity to wild-type human partial length ULK2 (M1 to S301 residues) expressed in mammalian expression system assessed as residual binding level at 1 uM by Kinomescan method relative to control
[5] = biological target: Casein kinase I isoform epsilon (Homo sapiens) (UniProt P49674); assay: Binding affinity to wild-type human full length CSNK1E (M1 to K416 residues) expressed in bacterial expression system assessed as residual binding level at 1 uM by Kinomescan method relative to control
Method in brief: (§2)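 Active-site-directed KinomeScan competition binding panel covering 468 kinases, compound tested at 1 μM. Each readout is the kinase signal remaining with compound, expressed as a percentage of the DMSO control. […]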

[6] = biological target: Casein kinase I isoform alpha-like (Homo sapiens) (UniProt Q8N752); assay: Binding affinity to wild-type human full length CSNK1A1L (M1 to N337 residues) expressed in bacterial expression system assessed as residual binding level at 1 uM by Kinomescan method relative to control; method in brief: as §2
[7] = biological target: 1-phosphatidylinositol 3-phosphate 5-kinase (Homo sapiens) (UniProt Q9Y2I7); assay: Binding affinity to wild-type human partial length PIKFYVE (F1512 to C2098 residues) expressed in mammalian expression system assessed as residual binding level at 1 uM by Kinomescan method relative to control
[8] = biological target: Non-receptor tyrosine-protein kinase TYK2 (Homo sapiens) (UniProt P29597); assay: Binding affinity to wild-type human partial length TYK2 JH1 catalytic domain (V877 to C1187 residues) expressed in mammalian expression system assessed as residual binding level at 1 uM by Kinomescan method relative to control
[9] = biological target: Myosin-IIIb (Homo sapiens) (UniProt Q8WXR4); assay: Binding affinity to wild-type human partial length MYO3B (M1 to D357 residues) expressed in bacterial expression system assessed as residual binding level at 1 uM by Kinomescan method relative to control
[10] = biological target: Serine/threonine-protein kinase 16 (Homo sapiens) (UniProt O75716); assay: Binding affinity to wild-type human partial length STK16 (G11 to I305 residues) expressed in bacterial expression system assessed as residual binding level at 1 uM by Kinomescan method relative to control
[11] = biological target: Tyrosine-protein kinase JAK3 (Homo sapiens) (UniProt P52333); assay: Binding affinity to wild-type human partial length JAK3 JH1 catalytic domain (I781 to S1124 residues) expressed in mammalian expression system assessed as residual binding level at 1 uM by Kinomescan method relative to control
Method in brief: (§3)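 Active-site-directed competition binding panel of 468 kinases (KinomeScan), compound at 1 μM. The read-out is kinase remaining bound, given as a percentage of the DMSO control. […]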

[12] = biological target: AP2-associated protein kinase 1 (Homo sapiens) (UniProt Q2M2I8); assay: Binding affinity to human wild-type AAK1 (G25 to L333 residues) expressed in bacterial expression system assessed as residual binding level at 1 uM by Kinomescan method relative to control; method in brief: as §2
[13] = biological target: Serine/threonine-protein kinase 32C (Homo sapiens) (UniProt Q86UX6); assay: Binding affinity to wild-type human partial length YANK3 (M68 to G486 residues) expressed in bacterial expression system assessed as residual binding level at 1 uM by Kinomescan method relative to control
[14] = tested on: Mast/stem cell growth factor receptor Kit (Homo sapiens), P10721 [L576P]; assay: Binding affinity to human partial length KIT L576P mutant (Y545 to D952 residues) expressed in bacterial expression system assessed as residual binding level at 1 uM by Kinomescan method relative to control
Method in brief: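 KinomeScan active site-directed competition binding panel (468 kinases), compound tested at 1 μM. Result expressed as remaining kinase signal versus DMSO control (percent of control).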

[15] = biological target: Serine/threonine-protein kinase 35 (Homo sapiens) (UniProt Q8TDR2); assay: Binding affinity to wild-type human partial length STK35 (G182 to A534 residues) expressed in bacterial expression system assessed as residual binding level at 1 uM by Kinomescan method relative to control
[16] = biological target: Dual specificity mitogen-activated protein kinase kinase 6 (Homo sapiens) (UniProt P52564); assay: Binding affinity to wild-type human partial length MEK6 (K36 to D334 residues) expressed in bacterial expression system assessed as residual binding level at 1 uM by Kinomescan method relative to control; method in brief: as §3
[17] = biological target: Tyrosine-protein kinase JAK2 (Homo sapiens) (UniProt O60674); assay: Binding affinity to wild-type human partial length JAK2 JH1 catalytic domain (A829 to G1132 residues) expressed in mammalian expression system assessed as residual binding level at 1 uM by Kinomescan method relative to control; method in brief: as §3
[18] = biological target: Cyclin-dependent kinase 11A (Homo sapiens) (UniProt Q9UQ88); assay: Binding affinity to wild-type human partial length CDC2L2 (D391 to K730 residues) expressed in bacterial expression system assessed as residual binding level at 1 uM by Kinomescan method relative to control
[19] = biological target: Tyrosine-protein kinase receptor Tie-1 (Homo sapiens) (UniProt P35590); assay: Binding affinity to wild-type human partial length TIE1 (T819 to A1138 residues) expressed in bacterial expression system assessed as residual binding level at 1 uM by Kinomescan method relative to control
Method in brief: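 Active site-directed competition binding panel (KinomeScan, 468 kinases). Test compound at 1 μM. Read-out is kinase binding remaining versus DMSO control, expressed as percent of control. Scores above 35% are treated as weak binding.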

[20] = biological target: Serine/threonine-protein kinase Nek3 (Homo sapiens) (UniProt P51956); assay: Binding affinity to wild-type human full length NEK3 (M1 to R506 residues) expressed in mammalian expression system assessed as residual binding level at 1 uM by Kinomescan method relative to control; method in brief: as §1
[21] = biological target: Dual specificity tyrosine-phosphorylation-regulated kinase 2 (Homo sapiens) (UniProt Q92630); assay: Binding affinity to wild-type human full length DYRK2 (M1 to S528 residues) expressed in mammalian expression system assessed as residual binding level at 1 uM by Kinomescan method relative to control; method in brief: as §2

Chain of AP2-associated protein kinase 1 (Homo sapiens) (Q2M2I8 whole entry, looked up, the tested form may be a part): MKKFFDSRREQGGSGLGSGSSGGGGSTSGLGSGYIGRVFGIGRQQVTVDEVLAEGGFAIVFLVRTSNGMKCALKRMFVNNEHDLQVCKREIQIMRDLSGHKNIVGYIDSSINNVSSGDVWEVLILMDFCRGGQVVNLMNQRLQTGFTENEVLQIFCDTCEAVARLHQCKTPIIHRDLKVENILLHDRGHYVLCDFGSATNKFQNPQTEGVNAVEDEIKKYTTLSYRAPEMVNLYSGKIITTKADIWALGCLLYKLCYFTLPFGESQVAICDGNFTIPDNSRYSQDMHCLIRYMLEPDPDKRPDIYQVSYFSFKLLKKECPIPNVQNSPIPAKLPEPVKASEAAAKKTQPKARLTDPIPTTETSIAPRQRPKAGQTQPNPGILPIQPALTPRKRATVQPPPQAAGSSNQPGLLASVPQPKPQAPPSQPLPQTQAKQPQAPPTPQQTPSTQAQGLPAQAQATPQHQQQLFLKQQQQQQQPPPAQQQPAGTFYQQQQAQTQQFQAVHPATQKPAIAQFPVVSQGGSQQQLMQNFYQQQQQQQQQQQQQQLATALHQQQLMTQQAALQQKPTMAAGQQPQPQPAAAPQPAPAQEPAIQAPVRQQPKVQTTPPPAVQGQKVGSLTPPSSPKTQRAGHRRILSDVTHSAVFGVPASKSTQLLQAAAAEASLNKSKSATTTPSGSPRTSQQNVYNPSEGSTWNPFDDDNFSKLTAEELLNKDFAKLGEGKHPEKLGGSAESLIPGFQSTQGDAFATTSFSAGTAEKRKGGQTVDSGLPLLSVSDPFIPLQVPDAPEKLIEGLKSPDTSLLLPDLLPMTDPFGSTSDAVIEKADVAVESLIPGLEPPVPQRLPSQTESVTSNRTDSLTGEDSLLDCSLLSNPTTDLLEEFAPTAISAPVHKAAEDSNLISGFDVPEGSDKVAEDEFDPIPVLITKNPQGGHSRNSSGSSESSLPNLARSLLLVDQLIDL
Chain of Non-receptor tyrosine-protein kinase TYK2 (Homo sapiens) (P29597 whole entry, the tested form may be a part): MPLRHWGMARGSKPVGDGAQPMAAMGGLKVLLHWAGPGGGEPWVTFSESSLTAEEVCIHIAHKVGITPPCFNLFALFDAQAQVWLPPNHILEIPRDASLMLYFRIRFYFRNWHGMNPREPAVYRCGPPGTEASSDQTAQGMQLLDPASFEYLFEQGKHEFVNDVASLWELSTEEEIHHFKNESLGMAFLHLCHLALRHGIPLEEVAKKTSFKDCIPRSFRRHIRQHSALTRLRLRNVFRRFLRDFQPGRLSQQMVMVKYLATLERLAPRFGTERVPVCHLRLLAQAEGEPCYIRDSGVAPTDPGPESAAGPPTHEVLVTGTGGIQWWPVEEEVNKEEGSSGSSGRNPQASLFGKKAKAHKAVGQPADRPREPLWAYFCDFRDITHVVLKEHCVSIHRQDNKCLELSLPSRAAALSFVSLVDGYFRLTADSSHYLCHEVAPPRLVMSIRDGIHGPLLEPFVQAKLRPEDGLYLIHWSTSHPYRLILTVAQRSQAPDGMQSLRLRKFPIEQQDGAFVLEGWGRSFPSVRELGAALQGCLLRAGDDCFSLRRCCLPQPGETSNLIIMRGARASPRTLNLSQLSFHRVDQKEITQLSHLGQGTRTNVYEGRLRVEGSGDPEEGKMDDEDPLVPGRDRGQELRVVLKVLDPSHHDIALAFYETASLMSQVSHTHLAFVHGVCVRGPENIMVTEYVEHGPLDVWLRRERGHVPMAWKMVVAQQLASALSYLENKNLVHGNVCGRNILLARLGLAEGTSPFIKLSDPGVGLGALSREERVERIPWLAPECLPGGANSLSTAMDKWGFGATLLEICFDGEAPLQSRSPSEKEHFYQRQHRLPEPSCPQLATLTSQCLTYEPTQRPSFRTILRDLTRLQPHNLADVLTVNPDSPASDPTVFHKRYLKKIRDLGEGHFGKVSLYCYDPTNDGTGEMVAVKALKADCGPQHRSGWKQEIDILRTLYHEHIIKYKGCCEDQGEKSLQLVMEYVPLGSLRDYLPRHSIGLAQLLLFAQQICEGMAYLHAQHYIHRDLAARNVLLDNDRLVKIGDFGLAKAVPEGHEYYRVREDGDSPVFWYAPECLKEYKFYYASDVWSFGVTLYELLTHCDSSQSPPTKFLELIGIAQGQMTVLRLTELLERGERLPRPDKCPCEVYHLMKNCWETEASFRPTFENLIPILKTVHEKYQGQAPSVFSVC
Chain of Serine/threonine-protein kinase NLK (Homo sapiens) (Q9UBE8 whole entry, the tested form may be a part): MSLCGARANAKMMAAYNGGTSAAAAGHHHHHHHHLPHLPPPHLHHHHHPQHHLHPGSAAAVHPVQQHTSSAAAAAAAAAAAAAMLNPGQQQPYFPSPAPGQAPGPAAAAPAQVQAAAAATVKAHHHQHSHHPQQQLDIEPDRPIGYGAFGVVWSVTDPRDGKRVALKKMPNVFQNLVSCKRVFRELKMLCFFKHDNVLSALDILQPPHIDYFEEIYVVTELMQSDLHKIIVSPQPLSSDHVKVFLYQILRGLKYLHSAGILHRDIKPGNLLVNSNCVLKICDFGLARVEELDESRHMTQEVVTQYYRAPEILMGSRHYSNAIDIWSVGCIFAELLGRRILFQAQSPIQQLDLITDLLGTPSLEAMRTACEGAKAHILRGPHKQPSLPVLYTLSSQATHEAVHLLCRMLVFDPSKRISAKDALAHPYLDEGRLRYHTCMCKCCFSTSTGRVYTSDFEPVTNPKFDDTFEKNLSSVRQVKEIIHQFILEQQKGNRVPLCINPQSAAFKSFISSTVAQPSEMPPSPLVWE
Chain of Serine/threonine-protein kinase 16 (Homo sapiens) (O75716 whole entry, the tested form may be a part): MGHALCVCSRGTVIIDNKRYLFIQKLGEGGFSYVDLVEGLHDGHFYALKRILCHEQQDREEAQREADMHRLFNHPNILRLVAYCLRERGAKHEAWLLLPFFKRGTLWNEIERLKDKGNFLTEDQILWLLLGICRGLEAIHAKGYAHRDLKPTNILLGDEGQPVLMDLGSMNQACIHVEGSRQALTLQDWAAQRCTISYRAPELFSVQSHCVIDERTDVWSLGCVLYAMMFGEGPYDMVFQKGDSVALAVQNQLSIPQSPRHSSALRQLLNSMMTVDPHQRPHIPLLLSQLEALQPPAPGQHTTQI
Chain of Casein kinase I isoform epsilon (Homo sapiens) (P49674 whole entry, looked up, the tested form may be a part, canonical isoform): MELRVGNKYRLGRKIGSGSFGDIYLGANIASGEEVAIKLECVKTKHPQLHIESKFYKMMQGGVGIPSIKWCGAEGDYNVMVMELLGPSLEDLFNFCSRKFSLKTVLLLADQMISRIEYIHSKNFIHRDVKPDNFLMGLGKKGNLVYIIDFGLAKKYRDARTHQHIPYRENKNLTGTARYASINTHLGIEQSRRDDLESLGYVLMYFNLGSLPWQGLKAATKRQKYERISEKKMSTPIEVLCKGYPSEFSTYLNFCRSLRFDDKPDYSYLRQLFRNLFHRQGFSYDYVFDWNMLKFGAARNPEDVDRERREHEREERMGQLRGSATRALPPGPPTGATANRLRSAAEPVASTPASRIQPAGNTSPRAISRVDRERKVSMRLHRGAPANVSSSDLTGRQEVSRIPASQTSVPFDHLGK
Chain of Serine/threonine-protein kinase ULK2 (Homo sapiens) (Q8IYT8 whole entry, the tested form may be a part, canonical isoform): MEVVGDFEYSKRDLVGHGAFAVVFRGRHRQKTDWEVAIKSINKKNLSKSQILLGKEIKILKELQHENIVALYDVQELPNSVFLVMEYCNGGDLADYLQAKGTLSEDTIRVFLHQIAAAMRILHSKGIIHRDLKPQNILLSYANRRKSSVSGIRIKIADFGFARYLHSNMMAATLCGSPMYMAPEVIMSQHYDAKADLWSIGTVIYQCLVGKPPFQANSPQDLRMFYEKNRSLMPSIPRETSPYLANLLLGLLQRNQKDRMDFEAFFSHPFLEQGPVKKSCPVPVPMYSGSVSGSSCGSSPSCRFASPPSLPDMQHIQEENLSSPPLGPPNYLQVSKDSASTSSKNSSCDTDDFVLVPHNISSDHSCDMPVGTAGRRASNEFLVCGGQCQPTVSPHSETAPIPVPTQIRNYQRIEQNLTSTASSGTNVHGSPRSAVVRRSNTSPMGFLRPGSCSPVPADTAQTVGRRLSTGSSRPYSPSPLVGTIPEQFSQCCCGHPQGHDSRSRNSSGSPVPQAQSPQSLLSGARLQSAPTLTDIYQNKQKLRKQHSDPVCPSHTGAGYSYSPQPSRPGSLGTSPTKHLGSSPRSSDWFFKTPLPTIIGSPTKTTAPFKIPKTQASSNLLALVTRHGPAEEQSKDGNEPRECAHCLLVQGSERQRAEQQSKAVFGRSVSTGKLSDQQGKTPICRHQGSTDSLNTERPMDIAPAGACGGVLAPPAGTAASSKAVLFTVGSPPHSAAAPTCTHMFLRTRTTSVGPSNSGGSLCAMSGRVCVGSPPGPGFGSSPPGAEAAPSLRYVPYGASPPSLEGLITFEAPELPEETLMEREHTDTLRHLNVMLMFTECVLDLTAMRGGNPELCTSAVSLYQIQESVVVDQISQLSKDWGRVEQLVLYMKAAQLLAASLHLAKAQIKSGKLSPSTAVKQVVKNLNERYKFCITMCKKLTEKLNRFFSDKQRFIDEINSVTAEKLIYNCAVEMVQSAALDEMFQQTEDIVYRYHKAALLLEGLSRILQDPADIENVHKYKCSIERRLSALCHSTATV
Chain of Dual specificity mitogen-activated protein kinase kinase 3 (Homo sapiens) (P46734 whole entry, the tested form may be a part): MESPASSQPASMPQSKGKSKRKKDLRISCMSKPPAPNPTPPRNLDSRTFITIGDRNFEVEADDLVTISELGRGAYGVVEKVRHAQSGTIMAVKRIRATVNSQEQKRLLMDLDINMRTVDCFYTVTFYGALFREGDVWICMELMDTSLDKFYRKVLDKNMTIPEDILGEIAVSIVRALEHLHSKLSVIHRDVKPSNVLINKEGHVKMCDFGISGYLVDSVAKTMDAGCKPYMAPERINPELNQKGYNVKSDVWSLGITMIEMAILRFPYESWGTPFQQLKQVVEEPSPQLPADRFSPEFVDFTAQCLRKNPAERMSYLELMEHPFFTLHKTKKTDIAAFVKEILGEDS

`C=CC(=O)Nc1ccccc1Nc1nc(Nc2ccc(N3CCN(C)CC3)cc2)ncc1C(=O)Nc1c(C)cccc1Cl` was tested, and the Activity [1] was 69%, the Activity [2] was 65% and the Activity [3] was 76%. For the same compound, the Activity [4] was 100%, the Activity [5] was 100% and the Activity [6] was 100%. It also gave an Activity [7] of 100%, an Activity [8] of 100% and an Activity [9] of 91%. It also gave an Activity [10] of 100%, an Activity [11] of 88% and an Activity [12] of 100%. It also gave an Activity [13] of 100%, an Activity [14] of 65% and an Activity [15] of 100%. The Activity [16] was 99%, the Activity [17] was 90% and the Activity [18] was 100%. For the same compound, the Activity [19] was 83%, the Activity [20] was 88% and the Activity [21] was 89%.
